Measured values taken from ChEMBL document CHEMBL1151777, “Quantitating the concentration of Py-Im polyamide-fluorescein conjugates in live cells” (Bioorg Med Chem Lett, 2008).
Active and inactive are the calls of the source. The calls are words filed in the database; no cut-off is given here.

What was measured:
[1] = Binding affinity to DNA 5'WTWCGW3' sequence
Procedure, shortened: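 Labeled DNA equilibrated with polyamide 14-16 h at 22°C in 10 mM Tris-HCl, 10 mM KCl, 10 mM MgCl2, 5 mM CaCl2, pH 7.0, then cleaved with DNase I. Binding isotherms built from normalized theta values.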

HeLa [2] = test: Induction of nuclear localization in human HeLa cells at 2 uM after 12 to 14 hrs by confocal laser scanning microscopy; format: functional, cell-based
Procedure, shortened: (§1)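 Live cells were incubated 12-14 h at 37°C, 5% CO2 with 2 µM polyamide and imaged directly by confocal microscopy with fluorescein filters. Nuclear staining was scored qualitatively against medium fluorescence; a positive score means nuclear signal exceeds that of the medium.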

U-251 [3] = test: Induction of nuclear localization in human U251 cells at 2 uM after 12 to 14 hrs by confocal laser scanning microscopy; format: functional, cell-based; procedure, shortened: as §1
HeLa [4] = test: Inhibition of VEGF expression in human HeLa cells by quantitative RT-PCR; format: functional, cell-based
DNA = test: Binding affinity to calf thymus DNA at 2 uM assessed as fluorescence enhancement by steady-state fluorimetry relative to control; format: nucleic-acid assay; settings: Bos taurus
Procedure, shortened: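 Sonicated calf thymus DNA serially diluted in supplemented medium (0 to 1000 μM bp), polyamide at 2 μM final. Excitation 490 nm, emission scanned 500-650 nm, 2 nm slits, room temperature. Enhancement taken as the DNA-bound fluorescence relative to the DNA-free emission.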

[5] = Drug uptake in nucleus of human HeLa cells at 2 uM after 12 to 14 hrs by confocal microscopy in presence of calf thymus DNA; format: ADME, cell-based
Procedure, shortened: (§2)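 Cells grown 24 h in glass-bottom dishes, then given 2 µM polyamide in fresh medium for 12-14 h at 37°C, 5% CO2, and imaged live with a 40× oil objective using fluorescein filters. Calibration standards were polyamide serial dilutions in medium with 500 μM bp sonicated calf thymus DNA. Nuclear concentration was interpolated from the linear calibration curve. At least three images per condition, at least ten cells per image; cell cycles unsynchronized.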

[6] = Drug uptake in nucleus of human U251 cells at 2 uM after 12 to 14 hrs by confocal microscopy in presence of calf thymus DNA; format: ADME, cell-based; settings: u-251, 2 µM; procedure, shortened: as §2
HeLa [7] = test: Cytotoxicity against human HeLa cells assessed as cell viability by trypan blue assay; format: functional
Procedure, shortened: (§3)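 Following 12-14 h polyamide exposure (0, 0.4, 2 or 10 μM final) at 37°C, 5% CO2, cells were trypsinized, pelleted and resuspended in HBSS (no Mg2+/Ca2+, 2.5 mg/mL BSA, 10 mM HEPES, pH 7.0-7.2). Viability was checked by trypan blue staining before flow cytometry.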

U-251 [8] = test: Cytotoxicity against human U251 cells assessed as cell viability by trypan blue assay; format: functional; procedure, shortened: as §3
HeLa [9] = test: Drug level in human HeLa cells at 2 uM after 12 to 14 hrs flow cytometry; format: ADME, cell-based
Procedure, shortened: (§4)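 Cells at 1.33×10^5 cells/mL grown 24 h, medium replaced, polyamide added at 0, 0.4, 2 or 10 μM final, 12-14 h at 37°C, 5% CO2. Washed, resuspended in HBSS at 5×10^5 cells/mL. 10,000 cells per sample read in the fluorescein channel. Fluorophores per cell interpolated from a linear curve of the five highest Rainbow bead peaks, then divided by a modeled nuclear volume of 1×10^-12 L (cylinder, radius 10 µm, height 5 µm).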

HeLa [10] = test: Drug level in human HeLa cells at 10 uM after 12 to 14 hrs flow cytometry; format: ADME, cell-based; procedure, shortened: as §4
HeLa [11] = test: Drug level in human HeLa cells at 0.4 uM after 12 to 14 hrs flow cytometry; format: ADME, cell-based; procedure, shortened: as §4
U-251 [12] = test: Drug level in human U251 cells at 0.4 uM after 12 to 14 hrs flow cytometry; format: ADME, cell-based; settings: u-251, 0.4 µM; procedure, shortened: as §4
U-251 [13] = test: Drug level in human U251 cells at 2 uM after 12 to 14 hrs flow cytometry; format: ADME, cell-based; settings: u-251, 2 µM; procedure, shortened: as §4
U-251 [14] = test: Drug level in human U251 cells at 10 uM after 12 to 14 hrs flow cytometry; format: ADME, cell-based; settings: u-251, 10 µM; procedure, shortened: as §4

- Ka [1]: 3.8 ×10⁹ /M
- fold change (FC) (DNA): 14
- Drug uptake [5]: 0.5 µM
- Drug uptake [6]: 1.6 µM
- Drug uptake (HeLa [9]): 0.09 µM
- Drug uptake (HeLa [10]): 0.2 µM
- Drug uptake (HeLa [11]): 0.02 µM
- Drug uptake (U-251 [12]): 0.09 µM
- Drug uptake (U-251 [13]): 0.34 µM
- Drug uptake (U-251 [14]): 0.84 µM
Compound: Cn1cc(NC(=O)c2cc(NC(=O)c3nc(NC(=O)c4cc(NC(=O)[C@H](N)CCNC(=O)c5nc(NC(=O)c6cc(NC(=O)c7cc(NC(=O)c8sccc8Cl)cn7C)cn6C)cn5C)cn4C)cn3C)cn2C)cc1C(=O)NCCC(=O)NCCCNC(=S)Nc1ccc(-c2c3ccc(=O)cc-3oc3cc(O)ccc23)c(C(=O)O)c1
- Activity (HeLa [2]): Active
- Activity (U-251 [3]): Active
- Activity (HeLa [4]): Active
- Activity (HeLa [7]): >95%
- Activity (U-251 [8]): >95%
